# Only some compounds are listed: those with a hit (about 12% of all), similar ones and a draw of the others.
# MT stabilizer – microtubule stabilization, imaging screen. actives 0.83% (n = 200,000). HeLa tubulin immunostaining HCS, 24 h; share of cells brighter than vehicle mean+2SD. % tubulin-high responders, % at 10 µM. AID 2205;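 active = plate Z-score above 3 for both tubulin-high and condensed-nucleus cell shares, with cell loss under 80%, at 10 µM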;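 also: anti alpha tubulin signal scored within the nucleus-defined area of each cell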
# Dynein transport – blocks dynein driven cargo transport along microtubules; actives 0.47% (n = 220,000); AID 1381; 3617.4 mouse cells, GR-EGFP nuclear translocation imaging; test concentration mostly 20 µM; stimulated with dexamethasone, 1 µM; hits give low values; z-score, hits read low;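 active = plate z-score of nuclear minus cytoplasmic receptor signal below a set negative limit, without overly bright fluorescence or cell loss, cut at about -3.5 in these data, passing the limit was not always enough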;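 also: z-score of nuclear minus cytoplasmic ring GR-EGFP intensity difference per well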
#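 Schedule: 48 h induction, then 1 h compound, then 30 min agonist, 37 °C. Buffer or medium: tetracycline-free induction medium containing charcoal-stripped FBS. Reagent: 1.0 µM final dexamethasone stimulus. Evaluation: nuclear versus cytoplasmic GR-EGFP signal, averaged per well. Signal: high-content fluorescence imaging after fixation.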
# CHOP inhibitor – inhibitors of CHOP induction in ER stress response; CHO-K1 CHOP-promoter luciferase, tunicamycin-induced, 15-18 h; inhibition, % at 10 µM; actives 3.8% (n = 220,000); AID 2732;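 active = compounds that reduced the stress-induced luciferase reporter signal by more than about 70% of percent inhibition, limit read from the data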;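 also: 0% = tunicamycin plus vehicle and 100% = wells without tunicamycin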
# Autophagy HCS – autophagy modulation, high-content screen | MEF GFP-LC3 puncta imaging; test concentration mostly 10 µM | actives 0.98% (n = 190,000) | calls only at 10 µM (by protocol);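 active = percentage of spot-positive cells more than 3 SD above its plate mean, without a fluorescence outlier flag or 80% toxicity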;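 also: spot-positive cell cutoff set from DMSO-treated cells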
# L major viab – inhibitors of Leishmania major promastigote growth | Leishmania major promastigotes, resazurin fluorescence viability | inhibition, % at 10 µM | actives 9% (n = 200,000); in the data active = inhibition above about 50%;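 also: promastigotes grown with compound for 44 hours at 28 °C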
# bCat nuc transl – modulators of beta-catenin nuclear translocation; HeLa beta-catenin nuclear translocation, immunofluorescence imaging; nuclear translocation activity, % at 5 µM; actives 0.3% (n = 190,000);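 active = nuclear translocation activity above 50% at 5 µM, with a well cell count of 50 or more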;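 also: per-cell ratio of nuclear to cytoplasmic median beta-catenin stain intensity; plate controls were DMSO negative control for no effect and GSK-3 inhibitor IX positive control for full effect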
#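 System: HeLa cells, endogenous beta-catenin; compound dosing: 5 µM primary single dose, 0.1% DMSO, 0.02–20 µM confirmation series; incubation: 24 h compound exposure at 37°C, 5% CO2; signal: beta-catenin immunofluorescence imaging with DAPI; evaluation: % activation, nuclear-to-cytoplasmic median beta-catenin signal ratio per cell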
# * hit, by the source's call; i = inactive; x = no result given; + = active, no number.
SMILES,MT stabilizer,Dynein transport,CHOP inhibitor,Autophagy HCS,L major viab,bCat nuc transl
O=C1NC(=Nc2ccc3ccccc3c2)S/C1=C/c1ccco1,1.4,0.802,85.5*,i,-5.6,-0.6
CCCN1CCN(CCCNC(=S)Nc2ccc3nc(N4CCN(CC)CC4)cc(C)c3c2)CC1,2.7,1.21,3.8,i,25.6,-2.1
CCOC(=O)C1CCCN(Cc2ccc3c(c2)OCO3)C1 (stereo unspecified),2.8,0.118,2.5,i,91.6*,3.3
Cc1nn2c(COc3ccc(NC(=O)C(C)C)cc3)nnc2c2ccccc12,3.5,1.99,-5.1,i,39.6,0.5
Cc1[nH]c2ccc(-c3nnc(SCC(=O)NCc4ccco4)n3Cc3ccccc3)cc2c1C,1.1,-0.52,3.6,i,97.3*,1.6
O=C(NCc1cccs1)C1CCCN(S(=O)(=O)c2cnc[nH]2)C1 (stereo unspecified),2.5,-0.581,23.3,+,1.8,x
c1ccc(CCn2c(C3CC3)nc3ccccc32)cc1,1.2,-0.48,-18.1,i,62.9*,x
COc1ccc(-c2csc3nc(C)nc(N4CCC(C)CC4)c23)cc1OC,2.7,-0.36,-44.2,i,89.5*,1.7
O=C1CCCc2c1[nH]c1ccc(CN3CCCCC3)cc21,2.2,1.23,-9.4,i,59.3*,1.6
CCOc1ccc(C2Nc3cccc4cccc(c34)N2)cc1OC,5.5,-1.32,-7.3,i,68.7*,-2.9
CN1C(=O)c2cccc(NCCCCCCN3C(=O)c4ccccc4C3=O)c2C1=O,2.0,2.64,71.1*,i,-4.7,-7.9
Cc1cccc(-n2cc(-c3ccccc3)c3c(N4CCOCC4)ncnc32)c1,2.0,0.209,55.3,i,14.8,0.5
CCn1c(C)nc2cc(C(=O)N/N=C/c3ccc(OC)c(O)c3)ccc21,3.8,-0.179,58.0,i,63.2*,x
CC1CCCN(C(=O)C2CCN(CCCc3ccccc3)CC2)C1 (stereo unspecified),4.5,-0.864,35.7,i,81.2*,-0.3
CC(C)(C)c1ccc(O)c(/C=N\O)c1,1.4,0.872,77.5*,i,5.6,-3.3
O=S1(=O)C=C(SCc2ccc(F)cc2)Nc2ccccc21,5.3,0.633,7.0,i,8.1,-1.2
CSc1ccccc1NC(=O)COc1ccc(Cl)cc1C,3.2,0.627,83.0*,i,28.1,9.5
Cc1ccc(C(=O)/C=C/c2c[nH]c3ccccc23)cc1,1.3,0.551,80.8*,i,4.3,-1.6
C=CCc1cccc2cc(C(=O)OCC(=O)c3ccccc3)c(=O)oc12,2.7,-0.13,5.3,i,-1.3,-2.6
CC(C)(C)NC(=O)NC(=O)CN1CCN(c2cccc(Cl)c2)CC1,x,-0.734,16.6,x,x,0.4
Clc1cccc(Cl)c1Cn1c(-c2cccnc2Cl)nc2ccccc21,3.0,-0.694,11.4,i,76.1*,-1.9
CC1CCN(C(=O)CSc2ccc(-c3cccc([N+](=O)[O-])c3)nn2)CC1,3.9,-0.96,3.6,i,12.7,0.4
CCOc1cc(S(=O)(=O)n2nc(C)cc2C)ccc1Br,3.3,-1.31,-8.6,i,10.8,-0.3
C=CCn1c(O)c(N=NC(=S)Nc2ccccc2F)c2cc(S(=O)(=O)N3CCOCC3)ccc21,2.8,-0.598,-28.4,i,-0.6,0.9
CN(C)C(=O)N(CCCN1CCOCC1)Cc1cccc2ccccc12,x,1.84,0.9,x,x,-1.1
CN1CCN(CC(O)COC(c2ccccc2)c2ccccc2)CC1 (stereo unspecified),1.6,-1.02,6.4,i,-1.0,-1.6
CCOc1ccc(S(=O)(=O)N2CCCC2)cc1,2.0,0.0214,-36.8,i,-3.2,-1.4
Cc1ccc(S(=O)(=O)Nc2ccc(-c3nc4ccc(C)cc4s3)cc2)cc1,0.9,-0.0605,87.1*,i,0.6,7.1
CC(=O)N[C@H](C(=O)O)C(C)(C)SN=O,x,x,16.9,x,x,x

# Source: PubChem BioAssay
